Calls of active or inactive are those of the source. The rule behind the calls is not given here.
Tests used:
[1] = biological target: T1, Malate dehydrogenase, cytoplasmic (Sus scrofa) (UniProt P11708); assay: Ability to inhibit cytoplasmic malate dehydrogenase; Inactive
T1 sequence (whole entry): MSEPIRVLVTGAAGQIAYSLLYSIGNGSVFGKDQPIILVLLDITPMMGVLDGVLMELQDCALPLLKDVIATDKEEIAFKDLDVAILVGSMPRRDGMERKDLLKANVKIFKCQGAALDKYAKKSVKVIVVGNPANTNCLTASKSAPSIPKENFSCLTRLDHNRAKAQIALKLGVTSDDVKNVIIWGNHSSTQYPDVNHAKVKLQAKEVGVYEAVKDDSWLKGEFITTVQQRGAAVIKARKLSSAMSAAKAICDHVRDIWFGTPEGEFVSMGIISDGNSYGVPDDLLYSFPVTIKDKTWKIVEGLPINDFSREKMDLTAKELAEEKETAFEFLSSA
In short: (§1)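 Pig heart enzyme (cytoplasmic or mitochondrial form), diluted in 0.05 M Tris pH 7.4 with 1% BSA to give 0.022–0.027 OD/min at 340 nm. Cuvette holds 0.05 M Tris pH 8.4, L-malate, NAD+ and Me2SO ± inhibitor. Equilibrated at 25 °C, then started with enzyme. Five inhibitor concentrations in triplicate; I50 from least-squares dose-response line.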

[2] = system: L-lactate dehydrogenase, skeletal muscle M4 (Oryctolagus cuniculus); assay: Ability to inhibit skeletal muscle LDH (LDH-M4); Inactive; conditions: Muscle tissue
[3] = biological target: T2, Malate dehydrogenase, mitochondrial (Sus scrofa) (UniProt P00346); assay: Ability to inhibit mitochondrial malate dehydrogenase; Inactive; in short: as §1
T2 sequence (whole entry): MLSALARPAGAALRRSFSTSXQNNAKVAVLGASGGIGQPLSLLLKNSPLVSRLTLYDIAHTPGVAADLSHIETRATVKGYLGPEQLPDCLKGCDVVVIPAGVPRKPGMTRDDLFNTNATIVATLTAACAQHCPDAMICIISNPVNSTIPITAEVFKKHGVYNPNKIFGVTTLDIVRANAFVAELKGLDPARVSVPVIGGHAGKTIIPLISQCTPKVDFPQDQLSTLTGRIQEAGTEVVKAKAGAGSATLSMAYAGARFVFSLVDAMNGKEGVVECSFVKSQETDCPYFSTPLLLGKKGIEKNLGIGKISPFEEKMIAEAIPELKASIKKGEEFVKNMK

Compound | pI50 [1] | pI50 [3] | pI50 [2]
O=C(O)c1cnc2cc(OCCc3ccccc3)ccc2c1O | – | – | inactive
O=C(O)c1cnc2cc(OCCOc3ccc4ccccc4c3)ccc2c1O | inactive | – | inactive
O=C(O)c1cnc2ccccc2c1O | inactive | inactive | inactive
COc1ccc2c(O)c(C(=O)O)cnc2c1 | inactive | inactive | inactive
O=C(O)c1cnc2cc(OCCc3ccc4ccccc4c3)ccc2c1O | – | – | inactive
O=C(O)c1cnc2cc(F)ccc2c1O | – | – | inactive
O=C(O)c1cnc2cc(OCCOc3ccccc3)ccc2c1O | inactive | – | inactive
O=C(O)c1cnc2cc(OCCc3ccc(Oc4ccccc4)cc3)ccc2c1O | – | – | inactive
O=C(O)c1cnc2cc(OCCOc3ccc(Oc4ccccc4)cc3)ccc2c1O | – | – | inactive
O=C(O)c1cnc2cc(OCCOc3ccc(F)cc3)ccc2c1O | inactive | – | inactive
NC(=O)c1ccc2c(O)c(C(=O)O)cnc2c1 | – | – | inactive
O=C(O)c1cnc2cc(OCCOc3ccc(Br)cc3)ccc2c1O | inactive | – | inactive

Continued, in another order:

pI50 [1] | pI50 [3] | Compound | pI50 [2]
inactive | – | O=C(O)c1cnc2cc(OCc3ccc(Br)cc3)ccc2c1O | inactive
inactive | – | O=C(O)c1cnc2cc(OCCc3ccc(F)cc3)ccc2c1O | inactive
inactive | – | O=C(O)c1cnc2cc(OCc3c(Cl)c(Cl)c(Cl)c(Cl)c3Cl)ccc2c1O | inactive
inactive | – | O=C(O)c1cnc2cc(OCc3ccccc3)ccc2c1O | inactive
inactive | – | O=C(O)c1cnc2cc(OCc3ccc4ccccc4c3)ccc2c1O | inactive
inactive | – | O=C(O)c1cnc2cc(OCc3ccc(Cl)c(Cl)c3)ccc2c1O | inactive
inactive | – | O=C(O)c1cnc2cc(OCc3ccc(F)cc3)ccc2c1O | inactive
inactive | – | O=C(O)c1cnc2cc(OCc3cccc4ccccc34)ccc2c1O | inactive

Source: ChEMBL document CHEMBL1122163, “4-hydroxyquinoline-3-carboxylic acids as inhibitors of cell respiration. 2. Quantitative structure-activity relationship of dehydrogenase enzyme and Ehrlich ascites tumor cell inhibitions” (J Med Chem, 1982)
